The record followed here is ChEMBL document CHEMBL1142689, “Identification of 2-(4-benzyloxyphenyl)-N- [1-(2-pyrrolidin-1-yl-ethyl)-1H-indazol-6-yl]acetamide, an orally efficacious melanin-concentrating hormone receptor 1 antagonist for the treatment of obesity” (J Med Chem, 2005).

The nature of data set [1]: Maximum concentration in brain of mice following peroral administration at 10 mg/kg; n=3. It counts as ADME, organism-based. Set-up: dose 10 mg/kg, route oral. The note with it: mouse, po. The gist of the method:
(§1)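 DIO mice given a single 10 mg/kg oral dose in 1% Tween-80 in water. Plasma and brain drug levels were measured over time. Cmax is the average of the three mice with the highest concentrations. AUC0-t was calculated by the linear trapezoidal rule, and the residual area (Ct/β) was added to give AUC0-∞. C12h is the brain level at 12 h postdose.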

Data set [2] deals with T1, Melanin-concentrating hormone receptor 1 (Homo sapiens, UniProt Q99705). Kind of data set: Inhibition of melanin concentrating hormone receptor 1-mediated [Ca2+] release in human neuronal IMR-32 cells. The data set is classed as functional, cell-based.
T1 sequence (Q99705 whole entry): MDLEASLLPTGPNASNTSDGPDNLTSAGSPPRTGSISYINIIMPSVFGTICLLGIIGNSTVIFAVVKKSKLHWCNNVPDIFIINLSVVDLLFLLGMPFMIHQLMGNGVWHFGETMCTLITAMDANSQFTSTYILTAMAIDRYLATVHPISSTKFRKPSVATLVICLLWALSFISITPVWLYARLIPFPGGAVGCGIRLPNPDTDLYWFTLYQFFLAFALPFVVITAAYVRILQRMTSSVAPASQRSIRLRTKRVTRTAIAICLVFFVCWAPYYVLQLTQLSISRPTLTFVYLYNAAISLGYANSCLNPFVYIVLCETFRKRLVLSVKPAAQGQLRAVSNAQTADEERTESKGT
Data set [3] is described as follows: Maximum concentration in brain of mice at 12 hours following peroral administration at 10 mg/kg; n=3. The data set is classed as ADME, organism-based. Set-up: dose 10 mg/kg, route oral. The settings on record: mouse, po. The gist of the method: as §1
Data set [4] in a line: Area under concentration time curve in plasma of mice following peroral administration at 10 mg/kg; n=3. It counts as ADME, organism-based. Set-up: dose 10 mg/kg, route oral. The note with it: mouse, in vivo, po. In outline:
as §1

Data set [5] in a line: Area under concentration time curve in brain of mice following peroral administration at 10 mg/kg; n=3. The data set is classed as ADME, organism-based. Set-up: dose 10 mg/kg, route oral. The note with it: mouse, in vivo, po. The gist of the method: as §1
Data set [6] addresses T1, Melanin-concentrating hormone receptor 1. Put plainly: Inhibition of melanin concentrating hormone receptor 1 from human neuronal IMR-32 cells. It counts as cell-based.
Data set [7] can be described thus: Area under concentration time curve in plasma of mice following peroral administration of 10 mg/kg of the compound. The data set is classed as ADME, organism-based. Set-up: dose 10 mg/kg, route oral. The note with it: mouse, in vivo, po. In outline:
as §1

Data set [8] in a line: Area under concentration time curve in brain of mice following peroral administration of 10 mg/kg of the compound. The data set is classed as ADME, organism-based. Set-up: dose 10 mg/kg, route oral. The settings on record: mouse, in vivo, po. In outline:
as §1

Data set [9] deals with Mus musculus. Put plainly: Change in body weight of mice on day 14 following peroral administration at 10 mg/kg, twice a day; n = 12; body weight at day 0 = 44.7 g. The data set is classed as functional. The note with it: route oral. In outline:
(§2)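 Chronic study in DIO mice fed a high-fat diet ad libitum. Dosing was by oral gavage, bid for 14 days, in 4 mL/kg of 1% Tween-80 in water, with vehicle controls. Body weight and food intake were recorded on days 1, 4, 7, 11 and 14. Body-weight change is in grams relative to day 0, and % change is relative to vehicle. Mean ± SEM, n = 12.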

A short description of data set [10]: Concentration in plasma of mice,1 hour after administration of final dose at 30 mg/kg, twice a day. The data set is classed as ADME, organism-based. Set-up: dose 30 mg/kg. The note with it: mouse, read-out: Cmax. The gist of the method:
(§3)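 DIO mice received the test compound orally, bid, in 1% Tween-80 in water for 14 days. Plasma and brain drug concentrations were measured 1 h (taken as Cmax) or 17 h after the final dose on day 14. Mean ± SEM, n = 3.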

A short description of data set [11]: Concentration in brain of mice,1 hour after administration of final dose at 10 mg/kg, twice a day. It counts as ADME, organism-based. Set-up: dose 10 mg/kg. The note with it: mouse, read-out: Cmax. In outline: as §3
The test system of data set [12] is Mus musculus. Put plainly: Body weight of mice on day 14 following peroral administration at 10 mg/kg, twice a day; n = 12. It counts as functional. The note with it: route oral. In outline:
as §2

The nature of data set [13]: Concentration in brain of mice,17 hours after administration of final dose at 30 mg/kg, twice a day. It counts as ADME, organism-based. The settings on record: mouse, read-out: Cmax. Further details: dose 30 mg/kg. In outline:
as §3

A short description of data set [14]: Concentration in plasma of mice,17 hours after administration of final dose at 10 mg/kg, twice a day. The data set is classed as ADME, organism-based. The note with it: mouse, read-out: Cmax. Set-up: dose 10 mg/kg. In outline: as §3
Data set [15] can be described thus: Concentration in plasma of mice,1 hour after administration of final dose at 10 mg/kg, twice a day. It counts as ADME, organism-based. Further details: dose 10 mg/kg. The settings on record: mouse, read-out: Cmax. In outline:
as §3

A short description of data set [16]: Concentration in brain of mice,1 hour after administration of final dose at 30 mg/kg, twice a day. The data set is classed as ADME, organism-based. Set-up: dose 30 mg/kg. The note with it: mouse, read-out: Cmax. In outline: as §3
Data set [17] has as its system Mus musculus. Put plainly: Change in body weight of mice on day 14 following peroral administration at 30 mg/kg, twice a day; n = 12; body weight at day 0 = 45 g. The note with it: route oral. It counts as functional. In outline:
as §2

Data set [18] is described as follows: Concentration in plasma of mice,17 hours after administration of final dose at 30 mg/kg, twice a day. It counts as ADME, organism-based. Further details: dose 30 mg/kg. The settings on record: mouse, read-out: Cmax. The gist of the method:
as §3

A short description of data set [19]: Concentration in brain of mice,17 hours after administration of final dose at 10 mg/kg, twice a day. Set-up: dose 10 mg/kg. The note with it: mouse, read-out: Cmax. The data set is classed as ADME, organism-based. The gist of the method:
as §3

Data set [20] relates to Mus musculus. Kind of data set: Body weight of mice on day 14 following peroral administration at 30 mg/kg, twice a day; n = 12. The data set is classed as functional. The settings on record: route oral. The gist of the method:
as §2

Data set [21] concerns Mus musculus. Put plainly: Change in body weight of mice on day 14 following peroral administration at 10 mg/kg, 4 times a day; n = 12; body weight at day 0 = 43.2 g. It counts as functional. The note with it: route oral.
For data set [22], the system named is Mus musculus. Kind of data set: Body weight of mice on day 14 following peroral administration at 10 mg/kg, 4 times a day; n = 12. The data set is classed as functional. The settings on record: route oral.
A short description of data set [23]: Maximum concentration of the compound in brain of mice following peroral administration at 10 mg/kg; n=3. The data set is classed as ADME, organism-based. The settings on record: mouse, po. Further details: dose 10 mg/kg, route oral. In outline: as §1

pIC50: −log10 of the molar value. Bounds are passed on as bounds.

Consider `O=C(Cc1ccc(OCc2ccccc2)cc1)Nc1ccc2c(cnn2CCN2CCCC2)c1`, for which the Cmax in data set [1] amounted to 4260 ng/g; in data set [3], 76 ng/g. The negative-log IC50 (pIC50) in [2] is below 5.00; in data set [6], 6.25. The AUC in [4] was 8.51 µg/h/g; in data set [5], 10.4 µg/h/g.

For the compound `O=C(Cc1ccc(OCc2ccccc2)cc1)Nc1cccc2c1cnn2CCN1CCCC1`, the Cmax came out at 464 ng/g in data set [1] and 8.11 ng/g in data set [3]. Also, the pIC50 in data set [2] is 7.15; in data set [6], 7.61. In addition, the AUC is 0.611 µg/h/g in data set [4] and 1.18 µg/h/g in data set [5].

With `O=C(Cc1ccc(OCc2ccccc2)cc1)Nc1ccc2ccn(CCN3CCCC3)c2c1`, the AUC in data set [7] turned out to be 1.37 µg/h/mL; in data set [8], 0.348 µg/h/g. In addition, the negative-log IC50 (pIC50) in [2] was 5.83; in data set [6], 7.66.

`O=C(Cc1ccc(OCc2ccccc2)cc1)Nc1ccc2cnn(CCN3CCCC3)c2c1`: the Cmax came out at 177 ng/g in data set [1] and 29 ng/g in data set [3]. The negative-log IC50 (pIC50) in [2] was 7.96; in [6], 8.85. The Activity in the data set on Mus musculus [9] is -8.25%; with Mus musculus [17], -15.2%. Besides, the concentration at 1 h in [10] came out at 824 ng/mL; in data set [11] it was 115 ng/mL; in [15], 168 ng/mL; in data set [16] it was 233 ng/mL. For the same compound, the Body weight with Mus musculus [12] amounted to 42.6 g; in the data set on Mus musculus [20] it was 39.7 g. Besides, the concentration at 17 h in [13] turned out to be 5.35 ng/mL; in data set [14] it was 0.39 ng/mL; in data set [18], 2.23 ng/mL; in data set [19], 7.02 ng/mL. In addition, the AUC in data set [4] was found to be 2.12 µg/h/g; in [5], 1.33 µg/h/g.

For `O=C(Cc1ccc(OCc2ccccc2)cc1)Nc1ccc2nn(CCN3CCCC3)cc2c1`, the pIC50 in data set [2] was below 5.00; in data set [6], 5.70.

On to `CCN[C@@H](C)Cc1cccc(C(F)(F)F)c1` [DEXFENFLURAMINE], for which the Activity in the data set on Mus musculus [21] is listed as -10.1%. The compound further yielded a Body weight with Mus musculus [22] of 40.4 g.

As to `O=C(Cc1ccc(OCc2ccccc2)cc1)Nc1ccc2c(c1)ncn2CCN1CCCC1`, the pIC50 in data set [2] was below 5.00; in [6], 6.11.

Turning to `O=C(Cc1ccc(OCc2ccccc2)cc1)Nc1ccc2cn(CCN3CCCC3)nc2c1`, the results for the pIC50 in data set [2] and in data set [6] were 6.06 and 6.84, respectively.

As to `O=C(Cc1ccc(OCc2ccccc2)cc1)Nc1ccc2ncn(CCN3CCCC3)c2c1`, the negative-log IC50 (pIC50) in data set [2] was below 5.00; in [6] it was 6.79. Further, the AUC in data set [4] was determined as 0.937 µg/h/g; in data set [5], 0.244 µg/h/g. Moreover, the Cmax in data set [23] amounted to 54.4 ng/g.

Take `O=C(CNCc1ccc(Oc2ccccc2)cc1)Nc1ccc2ncn(CCN3CCCC3)c2c1`: the figures for the AUC in data set [7] and in data set [8] were 1.16 µg/h/mL and 0.674 µg/h/g, respectively. In addition, the pIC50 in data set [2] is 5.74; in data set [6] it was 6.52.

`O=C(Cc1ccc(OCc2ccccc2)cc1)Nc1cccc2nn(CCN3CCCC3)cc12`: the maximum concentration (Cmax) stood at 214 ng/g in [1] and 12.3 ng/g in data set [3]. For the same compound, the pIC50 in [2] was 6.54; in data set [6], 7.38. Moreover, the AUC in [4] amounted to 2.09 µg/h/g; in [5], 0.214 µg/h/g.

For orientation: Cmax means the highest concentration seen after dosing. A word on the pIC50: it is −log10 of the IC50, conventionally taken in molar units.
